Assay results as given in ChEMBL document CHEMBL1156503, “Long-acting kappa opioid antagonists disrupt receptor signaling and produce noncompetitive effects by activating c-Jun N-terminal kinase” (J Biol Chem, 2007).
Calls of active or inactive are those of the source.

Experiments:
[1] = test system: Mus musculus; assay: Inhibition of U50488-induced analgesic activity against C57BL/6 mouse assessed as tail withdrawal latency at 10 mg/kg, ip; type: functional, organism-based; parameters: dose 10 mg/kg
Method in brief: (§1)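 Male C57Bl/6 mice, 20–30 g. Single 10 mg/kg i.p. dose or saline. At set days, U50,488 15 mg/kg i.p. was given and tail-withdrawal latency from 52 ± 1 °C water measured 30 min later, 15 s cut-off. One-way ANOVA with Bonferroni post hoc test.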

[2] = test system: Mus musculus; assay: Inhibition of U50488-induced analgesic activity against C57BL/6 mouse assessed as tail withdrawal latency at 10 mg/kg, ip after 2 days; type: functional, organism-based; parameters: dose 10 mg/kg; method in brief: as §1
[3] = target: T1, c-Jun N-terminal kinase, JNK (Homo sapiens, UniProt P45983+P53779+P45984); assay: Increase of JNK phosphorylation in U50488 treated HEK293 cells expressing GFP tagged kappa opioid receptor relative to U50,488; type: cell-based
[4] = target: T1, c-Jun N-terminal kinase, JNK; assay: Increase of JNK phosphorylation in U50488 treated HEK293 cells expressing GFP tagged kappa opioid receptor; type: cell-based
Method in brief: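 KOR-GFP HEK293 cells under G418, serum-starved 18 h, then concentration series for 1 h at 37 °C. Lysate (40 μg protein) immunoblotted for phospho-JNK, p54 and p46 summed, normalised to basal (100%). EC50 from nonlinear regression; n = 3–5 separate cultures.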

[5] = target: T1, c-Jun N-terminal kinase, JNK; assay: Increase of U50488-induced JNK phosphorylation in untransfected HEK293 cells at 50 uM after 15 mins; type: cell-based
[6] = target: T1, c-Jun N-terminal kinase, JNK; assay: Increase of JNK phosphorylation in U50488 treated untransfected HEK293 cells at 100 uM after 15 mins; type: cell-based
[7] = target: T1, c-Jun N-terminal kinase, JNK; assay: Increase of JNK phosphorylation in U50488 treated untransfected HEK293 cells at 10 uM after 1 hr; type: cell-based
Method in brief: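 Untransfected HEK293 cells grown without G418, serum-starved 18 h, then ligand 10 μM for 1 h at 37 °C. Phospho-JNK immunoblot quantified as % of basal untreated control, n = 3–7.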

[8] = test system: Mus musculus; assay: Inhibition of U50488-induced analgesic activity against C57BL/6 mouse assessed as tail withdrawal latency at 10 mg/kg, ip upto 21 days; type: functional, organism-based; parameters: dose 10 mg/kg; method in brief: as §1
[9] = test system: Mus musculus; assay: Effect on U50488-induced analgesic activity in C57BL/6 mouse assessed as tail withdrawal latency at 10 mg/kg, ip; type: functional, organism-based; parameters: dose 10 mg/kg
Method in brief: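 Male mice, 20–30 g, 8–12 weeks old, got a single ip injection in saline (control: saline). At set times from 24 h to 28 days afterward, they were challenged with U50,488 15 mg/kg ip. Tail-withdrawal latency from 52 ± 1 °C water was read 30 min later, with a 15 s cut-off. Groups were compared with saline by one-way ANOVA and Bonferroni.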

[10] = test system: Mus musculus; assay: Inhibition of U50488-induced analgesic activity against C57BL/6 mouse assessed as tail withdrawal latency at 10 mg/kg, ip for 14 days; type: functional, organism-based; parameters: dose 10 mg/kg; method in brief: as §1
[11] = test system: Mus musculus; assay: Increase of JNK phosphorylation in mouse striatum at 10 mg/kg, ip after 1 hr; type: organism-based; parameters: dose 10 mg/kg
Method in brief: (§2)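 C57Bl/6 mice (wild type; KOR−/− as control) given 10 mg/kg i.p. Spinal cord and striatum dissected 60 min later and Dounce-homogenised in lysis buffer with phosphatase and protease inhibitors. Phospho-JNK immunoblot expressed as % of basal untreated control.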

[12] = test system: Mus musculus; assay: Increase of JNK phosphorylation in mouse spinal cord at 10 mg/kg, ip after 1 hr; type: organism-based; parameters: dose 10 mg/kg; method in brief: as §2
[13] = target: Kappa-type opioid receptor (Mus musculus, UniProt P33534); assay: Displacement of [3H]U69,593 from kappa opioid receptor in mouse brain tissue
Chain of Kappa-type opioid receptor (P33534 whole entry): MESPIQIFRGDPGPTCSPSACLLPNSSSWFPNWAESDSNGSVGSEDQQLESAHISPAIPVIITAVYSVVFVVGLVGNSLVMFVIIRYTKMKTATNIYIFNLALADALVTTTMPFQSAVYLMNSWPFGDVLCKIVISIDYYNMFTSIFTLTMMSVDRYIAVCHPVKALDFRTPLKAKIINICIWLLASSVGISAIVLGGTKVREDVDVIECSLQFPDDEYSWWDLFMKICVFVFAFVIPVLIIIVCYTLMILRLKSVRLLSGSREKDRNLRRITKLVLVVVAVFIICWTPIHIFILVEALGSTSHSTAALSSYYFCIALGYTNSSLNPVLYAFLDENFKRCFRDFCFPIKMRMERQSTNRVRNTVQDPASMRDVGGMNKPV

[14] = target: T1, c-Jun N-terminal kinase, JNK; assay: Increase in JNK phosphorylation in pertussis toxin treated HEK293 cells expressing GFP tagged kappa opioid receptor at 10 uM after 1 hr; type: cell-based
Method in brief: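 KOR-GFP HEK293 cells serum-starved, pretreated with pertussis toxin 200 ng/ml for 18 h at 37 °C, then ligand 10 μM for 1 h at 37 °C. Phospho-JNK p54/p46 read by infrared immunoblot with β-actin loading control. Expressed as % basal, n = 3–4; Student's t test.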

[15] = test system: Mus musculus; assay: Reversal of inhibition of U50488-induced analgesic activity against C57BL/6 mouse assessed as tail withdrawal latency at 10 mg/kg, ip after 8 days in presence of SP600125; type: functional, organism-based; parameters: dose 10 mg/kg
Method in brief: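 Wild-type mice given SP600125 30 mg/kg i.p. (vehicle 5% […]/20% Cremophor EL/75% saline) 24 h and 30 min before 10 mg/kg i.p. test drug. Day 7–8: U50,488 25 mg/kg i.p. challenge, then tail-flick latency in 52 °C water, 15 s cut-off.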

[16] = test system: Mus musculus; assay: Inhibition of U50488-induced analgesic activity against C57BL/6 mouse assessed as tail withdrawal latency at 10 mg/kg, ip after 28 days; type: functional, organism-based; parameters: dose 10 mg/kg; method in brief: as §1

C=CCN1CC[C@]23c4c5ccc(O)c4O[C@H]2C(=O)CC[C@@]3(O)[C@H]1C5
Activity [1]: Active | Activity [2]: inactive

CO[C@@]12CC[C@@]3(C[C@@H]1[C@](C)(O)C(C)(C)C)[C@H]1Cc4ccc(O)c5c4[C@@]3(CCN1CC1CC1)[C@H]2O5
Intrinsic activity [3]: inactive | Activity [4]: inactive

COc1ccc(C[C@H]2NC[C@H](O)[C@H]2OC(C)=O)cc1
Activity [5]: Active | Activity [6]: Active

N=C(N)Nc1ccc2[nH]c3c(c2c1)C[C@@]1(O)[C@H]2Cc4ccc(O)c5c4[C@@]1(CCN2CC1CC1)[C@H]3O5
Activity [7]: inactive | Activity [8]: Active

Oc1c2ccccc2c2c3c(cccc13)N=N2
Activity [9]: inactive

CC(C)C[C@H](NC(=O)[C@H](Cc1ccccc1)NC(=O)CNC(=O)CNC(=O)[C@@H](N)Cc1ccc(O)cc1)C(=O)N[C@@H](CCCNC(=N)N)C(=O)N[C@@H](CCCNC(=N)N)C(=O)N[C@@H](CCC(N)=O)C(=O)N[C@@H](Cc1ccccc1)C(=O)N[C@@H](CCCCN)C(=O)N[C@H](C(=O)N[C@H](C(=O)N[C@H](C(=O)O)[C@@H](C)O)C(C)C)C(C)C [DYNORPHIN B]
Intrinsic activity [3]: 0.61 | EC50 [4]: 87 nM

CC(C)[C@@H](CN1CC[C@@](C)(c2cccc(O)c2)[C@@H](C)C1)NC(=O)[C@H]1Cc2ccc(O)cc2CN1 [JDTIC]
Activity [10]: Active | Intrinsic activity [3]: 0.57 | Activity [7]: inactive | EC50 [4]: 5 nM

Oc1ccc2c3c1O[C@H]1c4[nH]c5c(c4C[C@@]4(O)[C@@H](C2)N(CC2CC2)CC[C@]314)C[C@@]1(O)[C@H]2Cc3ccc(O)c4c3[C@@]1(CCN2CC1CC1)[C@H]5O4 [NORBINALTORPHIMINE]
Intrinsic activity [3]: 0.84 | Activity [7]: inactive | Activity [11]: Active | Activity [12]: Active | Kd [13]: 1.65 nM | EC50 [4]: 158 nM | Activity [14]: inactive | Activity [15]: Active | Activity [8]: Active | Activity [16]: inactive
